Compound activity from PubChem.
DTT redox prof: compounds producing H2O2 with reducing agent – biochemical, NIH compound library profiling, artefact control for MLSCN library redox annotation, primary screen; DTT-dependent redox cycling H2O2, phenol red/HRP absorbance; 100% = 100 µM peroxide control, 0% = buffer; activation, % at 10 µM; 200,000 compounds, 0.03% hits; AID 878;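 active means activation of at least 50% relative to the plate's high and low controls in the primary single-dose screen; inactive means activation below 50%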;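 further: compound incubated with DTT at 0.8 mM final as the reducing agent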
Autophagy HCS: alters autophagy in cells; AID 463193; 190,000 compounds, 0.98% hits; MEF GFP-LC3 puncta imaging; test concentration mostly 10 µM; calls only at 10 µM (by protocol);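 active means percentage of spot-positive cells more than 3 SD above its plate mean, without a fluorescence outlier flag or 80% toxicity; inconclusive means no clear call, values can overlap the other calls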;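 further: spot-positive cell cutoff set from DMSO-treated cells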
ROMK primary: modulators of human ROMK potassium channel | P48048 | Tet-inducible ROMK, thallium flux fluorescence; actives lie on both sides | B-score at 10 µM | 130,000 compounds, 2% hits | AID 1918;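 active means signal ratio slope over the read window, or its plate-corrected B-score, at least 3 SD from the plate mean, either direction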;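 further: B-score of the F/F0 ratio slope over 7 to 12 s after thallium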
Dynein transport: dynein cargo transport inhibition | 3617.4 mouse cells, GR-EGFP nuclear translocation imaging; test concentration mostly 20 µM; stimulated with dexamethasone, 1 µM; hits give low values | z-score, hits read low | 220,000 compounds, 0.47% hits | AID 1381;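 active means plate z-score of nuclear minus cytoplasmic receptor signal below a set negative limit, without overly bright fluorescence or cell loss, cut at about -3.5 in these data, passing the limit was not always enough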;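 further: z-score of nuclear minus cytoplasmic ring GR-EGFP intensity difference per well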
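medium = tetracycline-free induction medium containing charcoal-stripped FBS | also added = 1.0 µM final dexamethasone stimulus | schedule = 48 h induction, 1 h compound, 30 min dex at 37 °C | technique = fixed, Hoechst-stained cells imaged at 10x for EGFP | measure = GR-EGFP nuclear translocation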
KCC2 mod: KCC2 (human) Cl- transport modulation; Q9H2X9; KCC2 cells, thallium flux FluoZin-2 fluorescence; B-score of Tl+ flux slope (higher = more flux/activation; lower = inhibition) at 10 µM; 190,000 compounds, 2.2% hits; AID 1456;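 active means thallium flux slope and its plate-corrected score both differing from the plate sample mean at a set confidence after two filtering rounds, in either direction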;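 further: slope of fluorescence scaled to starting intensity during 10 to 20 s after thallium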
Target sequence (Q9H2X9 whole entry, looked up): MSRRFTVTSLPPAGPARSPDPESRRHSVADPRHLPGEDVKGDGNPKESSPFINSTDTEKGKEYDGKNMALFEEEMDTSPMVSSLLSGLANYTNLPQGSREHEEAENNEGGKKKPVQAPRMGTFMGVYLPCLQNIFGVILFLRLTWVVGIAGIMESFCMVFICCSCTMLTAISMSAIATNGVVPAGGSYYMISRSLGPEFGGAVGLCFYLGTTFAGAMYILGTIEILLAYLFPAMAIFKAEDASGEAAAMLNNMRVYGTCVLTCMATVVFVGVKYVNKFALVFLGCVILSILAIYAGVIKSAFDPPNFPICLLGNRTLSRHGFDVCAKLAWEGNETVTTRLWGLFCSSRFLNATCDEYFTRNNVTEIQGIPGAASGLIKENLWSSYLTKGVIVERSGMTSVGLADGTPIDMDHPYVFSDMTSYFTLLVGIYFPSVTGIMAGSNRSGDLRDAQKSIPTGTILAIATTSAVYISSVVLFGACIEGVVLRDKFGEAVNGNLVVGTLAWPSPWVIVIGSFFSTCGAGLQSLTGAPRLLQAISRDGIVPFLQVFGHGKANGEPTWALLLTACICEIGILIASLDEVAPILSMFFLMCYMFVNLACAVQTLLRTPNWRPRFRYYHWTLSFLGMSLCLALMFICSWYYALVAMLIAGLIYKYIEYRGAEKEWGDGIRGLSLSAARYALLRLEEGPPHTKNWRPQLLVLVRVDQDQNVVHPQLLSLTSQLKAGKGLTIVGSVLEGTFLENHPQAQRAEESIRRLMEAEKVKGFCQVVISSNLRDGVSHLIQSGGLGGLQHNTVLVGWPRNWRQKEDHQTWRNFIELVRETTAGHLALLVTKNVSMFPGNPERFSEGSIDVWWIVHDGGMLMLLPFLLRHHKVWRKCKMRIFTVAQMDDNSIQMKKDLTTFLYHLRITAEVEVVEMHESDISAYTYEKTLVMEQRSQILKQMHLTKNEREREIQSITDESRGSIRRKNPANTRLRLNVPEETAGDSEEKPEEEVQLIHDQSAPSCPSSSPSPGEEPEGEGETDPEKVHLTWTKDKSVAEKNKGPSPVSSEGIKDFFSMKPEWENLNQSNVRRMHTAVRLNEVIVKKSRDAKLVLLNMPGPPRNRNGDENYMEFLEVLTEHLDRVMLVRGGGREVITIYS
KCC2 sec1: confirmation of human KCC2 transport modulators | shares compounds with KCC2 mod | HEK293-KCC2, thallium flux, FluoZin2 fluorescence; hits give high values | normalised thallium flux (F/F0 slope) at 10 µM | 3,700 compounds, 15% hits;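 active means thallium flux slope above the same plate's solvent-only control mean plus 3 SD; inconclusive means the two replicate wells disagree; inactive means no significant difference from solvent-only control wells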
KCC2 bumet counter: thallium flux despite bumetanide block in KCC2 cells, secondary assay 3; 3,700 compounds, 49% hits; HEK293-KCC2 + bumetanide/ouabain, thallium flux FluoZin2; hits give high values; shares compounds with KCC2 mod; AID 1714; normalized thallium flux at 10 µM;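 active means thallium entry rate above the same plate's blocked-transporter control wells by more than 3 SD; inconclusive means the two repeat wells disagree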;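 further: raw slope of fluorescence over initial fluorescence between 10 and 20 s after thallium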
KCC2 secondary2: KCC2 (human) modulation, second secondary assay; AID 1715; 3,700 compounds, 23% hits; HEK293-KCC2, thallium flux FluoZin2 fluorescence; actives lie on both sides; F/F0 rise rate, 10–20 s post-thallium; shares compounds with KCC2 mod; normalized thallium flux at 10 µM;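 active means thallium flux slope more than 3 SD above or below the plate's solvent-only control mean, mostly below; inconclusive means the two repeat wells disagreed; inactive means no significant shift from solvent-only controls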;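 further: raw slope with 0.1% DMSO as baseline and bumetanide as block control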
HEK counter1: parental HEK flux effect, counter-screen; shares compounds with KCC2 mod; HEK293 parental cells, thallium flux FluoZin2, ouabain; baseline-ratio fluorescence slope, 10–20 s after thallium; thallium flux rate (normalised fluorescence) at 10 µM; 3,700 compounds, 46% hits; AID 1716;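 active means thallium flux rate significantly above the same plate's solvent-only control wells, beyond their mean plus 3 SD; inconclusive means the two replicate wells gave conflicting results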
KCC2 ouabain: confirmation of human KCC2 modulators with ouabain; shares compounds with KCC2 mod; raw Tl+ flux slope (below DMSO = inhibition, above = activation) at 10 µM; AID 1717; HEK293-KCC2, thallium flux FluoZin2 fluorescence; bidirectional: low = inhibitor, high = activator; 3,700 compounds, 48% hits;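 active means thallium flux slope beyond 3 SD from same-plate DMSO control mean in most replicates, usually higher, sometimes lower; inconclusive means repeat tests gave conflicting results; inactive means no significant difference from controls in most replicates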;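 further: slope of initial-normalized fluorescence between seconds 10 and 20 after thallium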
HEK293 Tl flux2: acts in parental HEK cells, second KCC2 counter-screen; thallium flux slope at 10 µM; 3,700 compounds, 33% hits; AID 1718; shares compounds with KCC2 mod; HEK293 parental, thallium flux FluoZin-2 fluorescence slope;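 active means thallium flux slope above the same plate's solvent-control mean plus 3 SD in both duplicate wells; inconclusive means duplicate wells that disagreed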;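 further: run without ouabain in cells lacking the KCC2 cotransporter; slope of fluorescence scaled to its starting value between 10 and 20 s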
* = called active by the depositor; i = inactive; ? = inconclusive; / = no result given; + = active, no number; ! = a repeat was not active. Hits are enriched below; roughly 4.1% of the tested compounds scored in any of these assays.

SMILES	DTT redox prof	Autophagy HCS	ROMK primary	Dynein transport	KCC2 mod	KCC2 sec1	KCC2 bumet counter	KCC2 secondary2	HEK counter1	KCC2 ouabain	HEK293 Tl flux2
CCOC(=O)c1ccc(NC(=O)CC2C(=O)N(c3ccc(F)cc3)C(=O)N2CCC(C)C)cc1 (stereo unspecified)	0	i	-0.8	0.12	-3.5*	0.01	0.006	0.033	0.0073	0.021	0.011
COc1ccc(OC)c(NC(=O)c2ccno2)c1	-1	i	0.94	-0.22	0.95	/	/	/	/	/	/
CCOc1cc(/C=N/NC(=O)C(=O)NC)cc(Br)c1O	0	i	/	0.18	-0.088	/	/	/	/	/	/
COc1ccc(C(=O)NNC(=O)C(=O)Nc2ccc(C)c(Cl)c2)cc1	-3	i	0.1	2.6	47*	0.01*	0.067*	0.054*	0.057*	0.06*	0.051*
C=CCN1CCc2c(cc(O)c(O)c2Cl)C(c2ccccc2)C1 (stereo unspecified)	/	/	/	-0.97	-3*	0.0062	0.0053	0.029	0.0078	0.018	0.011
O=C1CCCc2c1[nH]c1ccc(CN3CCCCC3)cc21	1	i	/	1.2	-5.1*	0.0052	0.0048	0.029	0.0077	0.018	0.01
O=C(COC(=O)/C=C/C(=O)N1CCN(c2ccccc2)CC1)NC(c1ccccc1)c1ccccc1	0	i	-0.87	0.5	0.41	/	/	/	/	/	/
O=C(CSc1ncnc2c1oc1ccccc12)N1CCCc2ccccc21	-1	i	-2	-0.063	/	0.0065	0.0053	0.029	0.0056	0.016*	0.0098
CCN(CC)S(=O)(=O)c1ccc2oc(C(=O)Nc3ccc(OC)cc3OC)c(C)c2c1	1	i	/	0.57	-0.69	/	/	/	/	/	/
CC(C)(C)c1ccc(C(=O)/C=C2\NC(=O)CS2)cc1	-1	i	0.11	3.1	31*	0.0074	0.049*	0.05*	0.035*	0.043*	0.037*
CCCCC(=O)NC(c1cccs1)c1cc(Cl)c2cccnc2c1O (stereo unspecified)	1	i	0.9	-0.12	0.87	/	/	/	/	/	/
Cc1ccc(NC(=S)N/C(=N/S(=O)(=O)c2ccccc2)c2ccccc2)cc1	0	i	0.83	1.6	/	0.02*	0.03*	0.038*	0.024*	0.031*	0.026*
c1ccc(CSc2nnc(NC3=NCCCCC3)s2)cc1	0	i	-0.58	-0.42	/	0.0076	0.0052	0.028	0.0072	0.034*	0.01
Cc1ccc2c(C)nc(Nc3nc(CSc4nnc(C)s4)cc(=O)[nH]3)nc2c1	2	i	/	0.6	-0.024	0.01	0.0063	0.033	0.008	0.02	?
Cc1cccc(OCC(=O)Nc2cccc(C(=O)Nc3ccccc3C(=O)O)c2)c1	0	i	/	0.42	-4.8	/	/	/	/	/	/
N#Cc1ccsc1NC(=O)c1ccc(Cl)c([N+](=O)[O-])c1	/	/	/	-0.44	-5.3*	0.0074	0.0048	0.022*	0.0069	?	0.0092
Cc1ccc(NC(=O)C(=O)NNC(=O)c2ccccc2C)cc1Cl	2	i	/	0.069	46*	0.048*	0.11*	0.052*	?	0.087*	0.043*
CN1CCC=C(C(=O)N2c3ccccc3Sc3ccc(Cl)cc32)C1	/	/	/	-1.3	/	/	/	/	/	/	/
Cc1onc(-c2cccc(Cl)c2Cl)c1C(=O)O/N=C(\N)c1ccc([N+](=O)[O-])o1	/	/	/	-0.94	-4.9*	0.007	0.0033	?	0.0048*	0.017	0.0079*
COc1ccc(NC(=O)C(=S)NC2CCCCC2)cc1	0	i	1.2	-0.13	-1.5	/	/	/	/	/	/
CC(C)N(CCNC(=O)c1oc(=O)c2ccccc2c1-c1ccccc1)Cc1ccco1	0	i	/	0.19	0.081	/	/	/	/	/	/
O=C(NCc1cccs1)c1nc2c(nnn2Cc2ccc(F)cc2)c(=O)[nH]1	0	i	/	0.17	-2.3*	0.0062	?	0.023*	0.0069	?	0.0093
O=C1C2C3C=CC(CC3)C2C(=O)N1/N=C/c1c(O)ccc2ccccc12 (stereo unspecified)	3	i	0.25	0.62	3.3*	0.009	0.006	0.031	0.0077	0.022	0.01
S=c1[nH]c2cc3ccccc3cc2[nH]1	/	/	0.077	0.33	3.3*!	0.017	0.0076*	?	0.0091*	0.016	?
Oc1cc2ccccc2cc1-c1n[nH]c(=S)n1Cc1ccco1	0	i	-0.71	1.9	8.9*	0.0092	0.023*	0.03	0.013*	?	0.0098
SMILES	DTT redox prof	Autophagy HCS	ROMK primary	Dynein transport	KCC2 mod	KCC2 sec1	KCC2 bumet counter	KCC2 secondary2	HEK counter1	KCC2 ouabain	HEK293 Tl flux2
CCC(C)n1c(=S)[nH]c2ccccc2c1=O (stereo unspecified)	-2	i	2.3	-1.3	101*	0.042*	0.14*	0.055*	0.13*	0.11*	0.039*
COC(=O)c1cc2c(ccn2-c2ccc(F)cc2)n1CC(=O)C(C)(C)C	0	i	-0.24	0.48	0.4	/	/	/	/	/	/
Cc1ccc(Nc2nnc(SCC(=O)NC(Cc3c[nH]c4ccccc34)C(=O)O)s2)cc1 (stereo unspecified)	0	i	1.7	0.95	-1.7	/	/	/	/	/	/
O=C(NC(=S)NCCc1ccccc1)c1ccco1	2	i	/	-0.6	/	/	/	/	/	/	/
COc1cccc(C2=NOC(C(=O)N3CCN(Cc4ccccc4)CC3)C2)c1OC (stereo unspecified)	-1	i	/	-1.4	-4*	0.0065	0.0057	0.029	0.0062	0.016*	?
COc1ccc(C2C(C(=O)c3ccccc3)=C(C)Nc3nc4ccccc4n32)cc1OC (stereo unspecified)	1	i	0.62	-1.2	-0.12	/	/	/	/	/	/
COc1cc(OC)c(NC(=O)Cn2cccc2)cc1Cl	0	i	-0.11	-0.28	/	/	/	/	/	/	/
CS(=O)(=O)N(CC(=O)N1CCCC1)c1ccc2c(c1)OCCO2	0	i	-0.033	-1.8	/	0.0073	0.005	0.03	0.0084	0.018	0.011
Cc1nc(CC(=O)Nc2nc(-c3ccccc3)cs2)cs1	0	i	/	0.41	-3.4*	0.0086	0.0056	?	0.0086	0.017*	0.012
COc1ccc(C/C(C)=N/NC(=S)Nc2ccccc2F)cc1	-1	i	0.21	-0.39	55*	0.011	0.036*	0.04	?	0.039*	?
c1ccc(-c2noc(CN3CCCC(OCc4ccccn4)C3)n2)cc1 (stereo unspecified)	0	i	-0.64	-1.1	0.9	/	/	/	/	/	/
